Experimental data as given in ChEMBL document CHEMBL1157184, “Hymenoic acid, a novel specific inhibitor of human DNA polymerase lambda from a fungus of Hymenochaetaceae sp” (Bioorg Med Chem, 2008).

How the values were obtained:
[1] = compound: C/C(=C\CC[C@H](C)C(=O)O)[C@H]1CC[C@H](C(=O)O)CC1; test: Inhibition of human DNA polymerase lambda at 40 uM using template primer as as substrate
How it was run: (§1)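 Kinetics on full-length human pol λ at 0, 20, 40 and 60 μM compound, varying either the template-primer poly(dA)/oligo(dT)12-18 or the nucleotide substrate dTTP. Km and Vmax (pmol/h) came from Lineweaver-Burk plots and Ki from Dixon plots.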

[2] = compound: C/C(=C\CC[C@H](C)C(=O)O)[C@H]1CC[C@H](C(=O)O)CC1; test: Inhibition of human DNA polymerase lambda at 60 uM using nucleotide as substrate; how it was run: as §1
[3] = compound: C/C(=C\CC[C@H](C)C(=O)O)[C@H]1CC[C@H](C(=O)O)CC1; test: Inhibition of human DNA polymerase lambda at 20 uM using template primer as substrate; how it was run: as §1
[4] = compound: C/C(=C\CC[C@H](C)C(=O)O)[C@H]1CC[C@H](C(=O)O)CC1; test: Inhibition of human DNA polymerase lambda at 20 uM using nucleotide as substrate; how it was run: as §1
[5] = compound: C/C(=C\CC[C@H](C)C(=O)O)[C@H]1CC[C@H](C(=O)O)CC1; test: Inhibition of human DNA polymerase lambda at 60 uM using template primer as as substrate; how it was run: as §1
[6] = compound: C/C(=C\CC[C@H](C)C(=O)O)[C@H]1CC[C@H](C(=O)O)CC1; test: Inhibition of human DNA polymerase lambda at 40 uM using nucleotide as substrate; how it was run: as §1

B1: DNA polymerase lambda (Homo sapiens), Q9UGP5 (protein)
chain: MDPRGILKAFPKRQKIHADASSKVLAKIPRREEGEEAEEWLSSLRAHVVRTGIGRARAELFEKQIVQHGGQLCPAQGPGVTHIVVDEGMDYERALRLLRLPQLPPGAQLVKSAWLSLCLQERRLVDVAGFSIFIPSRYLDHPQPSKAEQDASIPPGTHEALLQTALSPPPPPTRPVSPPQKAKEAPNTQAQPISDDEASDGEETQVSAADLEALISGHYPTSLEGDCEPSPAPAVLDKWVCAQPSSQKATNHNLHITEKLEVLAKAYSVQGDKWRALGYAKAINALKSFHKPVTSYQEACSIPGIGKRMAEKIIEILESGHLRKLDHISESVPVLELFSNIWGAGTKTAQMWYQQGFRSLEDIRSQASLTTQQAIGLKHYSDFLERMPREEATEIEQTVQKAAQAFNSGLLCVACGSYRRGKATCGDVDVLITHPDGRSHRGIFSRLLDSLRQEGFLTDDLVSQEENGQQQKYLGVCRLPGPGRRHRRLDIIVVPYSEFACALLYFTGSAHFNRSMRALAKTKGMSLSEHALSTAVVRNTHGCKVGPGRVLPTPTEKDVFRLLGLPYREPAERDW
With B1 as the protein, how does the Vmax [1] read?
The Vmax was 48.8 pmol/h.

What about the Vmax [2] of the same protein?
The Vmax was 27 pmol/h.

What about the Vmax [3] of the same protein?
The Vmax was 62.5 pmol/h.

And the Vmax [4]?
Its Vmax is 40 pmol/h.

And the Vmax [5]?
The Vmax was 40.8 pmol/h.

What about the Vmax [6] of the same protein?
The Vmax was 32.3 pmol/h.
